Reference: ChEMBL document CHEMBL1132401, “Glycosylation of fluoroquinolones through direct and oxygenated polymethylene linkages as a sugar-mediated active transport system for antimicrobials” (1999)
≈ marks a conversion by molar mass, not a printed value.

Experiments:
Format in all cases: functional
[1] = test system: Enterococcus faecalis; assay: Minimum concentration required to prevent the growth of vancomycin resistant (VanB) Enterococcus faecalis strain A1081
How it was run: (§1)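 Agar dilution susceptibility testing per NCCLS guidelines against resistant clinical isolates, with nonresistant ATCC stock strains run as controls. Plates were read at 19–24 h of incubation. MIC reported in µg/mL.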

[2] = test system: Staphylococcus aureus; assay: Minimum concentration required to prevent the growth of multiply resistant (MRSA) Staphylococcus aureus strain A0170; how it was run: as §1
[3] = test system: Enterococcus faecium; assay: Minimum concentration required to prevent the growth of vancomycin resistant (VanB) Enterococcus faecium strain A1087; how it was run: as §1
[4] = test system: Listeria monocytogenes; assay: Minimum concentration required to prevent the growth of Listeria monocytogenes strain A0183
How it was run: (§2)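 Agar dilution susceptibility testing per NCCLS guidelines, covering clinical isolates (including resistant phenotypes) and nonresistant ATCC stock strains as controls. Plates read after 19–24 h of incubation. MIC reported in μg/mL.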

[5] = test system: Staphylococcus epidermidis; assay: Minimum concentration required to prevent the growth of multiply resistant Staphylococcus epidermidis (MRSE) coag.-neg. Staph. A0244; how it was run: as §1
[6] = test system: Klebsiella oxytoca; assay: Minimum concentration required to prevent the growth of cipro resistant (Cipro-I) Klebsiella oxytoca strain A3530; how it was run: as §1
[7] = test system: Staphylococcus epidermidis; assay: Minimum concentration required to prevent the growth of multiply resistant Staphylococcus epidermidis (MRSE) and cipro resistant (Cipro-R) coag.-neg. Staph. A0247; how it was run: as §1
[8] = test system: Pseudomonas aeruginosa; assay: Minimum concentration required to prevent the growth of Pseudomonas aeruginosa strain 28245; how it was run: as §2
[9] = test system: Staphylococcus epidermidis; assay: Minimum concentration required to prevent the growth of multiply resistant Staphylococcus epidermidis (MRSE) coag.-neg. Staph. A0245; how it was run: as §1
[10] = test system: Escherichia coli; assay: Minimum concentration required to prevent the growth of cipro resistant (Cipro-R) Escherichia coli strain A3529; how it was run: as §2
[11] = test system: Enterococcus faecium; assay: Minimum concentration required to prevent the growth of vancomycin resistant (VanA) Enterococcus faecium strain A1745; how it was run: as §1
[12] = test system: Pseudomonas aeruginosa; assay: Minimum concentration required to prevent the growth of Pseudomonas aeruginosa strain 28215; how it was run: as §2
[13] = test system: Enterococcus faecium; assay: Minimum concentration required to prevent the growth of vancomycin resistant (VanB) Enterococcus faecium strain A0803; how it was run: as §1
[14] = test system: Escherichia coli; assay: Minimum concentration required to prevent the growth of cipro resistant (Cipro-R) Escherichia coli strain A3228; how it was run: as §2
[15] = test system: Staphylococcus epidermidis; assay: Minimum concentration required to prevent the growth of multiply resistant Staphylococcus epidermidis (MRSE) and cipro resistant (Cipro-R) coag.-neg. Staph. A0248; how it was run: as §1
[16] = test system: Klebsiella pneumoniae; assay: Minimum concentration required to prevent the growth of cipro resistant (Cipro-I) Klebsiella pneumoniae strain AM; how it was run: as §1
[17] = test system: Escherichia coli; assay: Minimum concentration required to prevent the growth of cipro resistant (Cipro-R) Escherichia coli strain AA; how it was run: as §2
[18] = test system: Escherichia coli; assay: Minimum concentration required to prevent the growth of nonresistant stock Escherichia coli strain 25922 from American Type Culture Collection (ATCC); conditions: ATCC25922; how it was run: as §2
[19] = test system: Staphylococcus aureus; assay: Minimum concentration required to prevent the growth of multiply resistant (MRSA) and cipro resistant (Cipro-R) Staphylococcus aureus strain A2043; how it was run: as §1
[20] = test system: Enterococcus faecium; assay: Minimum concentration required to prevent the growth of nonresistant stock strain Enterococcus faecium 19434 from American Type Culture Collection (ATCC); how it was run: as §2
[21] = test system: Staphylococcus aureus; assay: Minimum concentration required to prevent the growth of multiply resistant (MRSA) and cipro resistant (Cipro-R) Staphylococcus aureus strain A2800; how it was run: as §1
[22] = test system: Staphylococcus aureus; assay: Minimum concentration required to prevent the growth of multiply resistant (MRSA) Staphylococcus aureus strain A0171; how it was run: as §1
[23] = test system: Listeria monocytogenes; assay: Minimum concentration required to prevent the growth of Listeria monocytogenes strain A0182; how it was run: as §2
[24] = test system: Enterococcus faecalis; assay: Minimum concentration required to prevent the growth of vancomycin resistant (VanA) Enterococcus faecalis strain A0402; how it was run: as §1
[25] = test system: Enterococcus faecalis; assay: Minimum concentration required to prevent the growth of nonresistant stock strain Enterococcus faecalis 51299 from American Type Culture Collection (ATCC); how it was run: as §1
[26] = test system: Enterococcus faecalis; assay: Minimum concentration required to prevent the growth of vancomycin resistant (VanA) Enterococcus faecalis strain A0401; how it was run: as §1
[27] = test system: Enterococcus faecalis; assay: Minimum concentration required to prevent the growth of high level gentamicin and beta- lactamase resistant (HLGR, BLA+) Enterococcus faecalis strain A0089; how it was run: as §1

O=C(O)c1cn(C2CC2)c2cc(N3CCN(C4OC(CO)C(O)C(O)C4O)CC3)c(F)cc2c1=O (stereo in doubt; form 3)
MIC [1]: 1 µg/mL (≈ 2.03 µM)
MIC [2]: 0.5 µg/mL (≈ 1.01 µM)
MIC [3]: 4 µg/mL (≈ 8.11 µM)
MIC [4]: 2 µg/mL (≈ 4.05 µM)
MIC [5]: 1 µg/mL (≈ 2.03 µM)
MIC [6]: 8 µg/mL (≈ 16.2 µM)
MIC [7]: > 32 µg/mL
MIC [8]: 4 µg/mL (≈ 8.11 µM)
MIC [9]: 0.5 µg/mL (≈ 1.01 µM)
MIC [10]: 32 µg/mL (≈ 64.8 µM)
MIC [11]: > 32 µg/mL
MIC [12]: 0.5 µg/mL (≈ 1.01 µM)
MIC [13]: 4 µg/mL (≈ 8.11 µM)
MIC [14]: > 32 µg/mL
MIC [15]: > 32 µg/mL
MIC [16]: 4 µg/mL (≈ 8.11 µM)
MIC [17]: 8 µg/mL (≈ 16.2 µM)
MIC [18]: < 0.03 µg/mL
MIC [19]: > 32 µg/mL
MIC [20]: 8 µg/mL (≈ 16.2 µM)
MIC [21]: > 32 µg/mL
MIC [22]: 0.5 µg/mL (≈ 1.01 µM)
MIC [23]: 2 µg/mL (≈ 4.05 µM)

O=C(O)c1cn(C2CC2)c2cc(N3CCN(C4OC(CO)C(O)C(O)C4O)CC3)c(F)cc2c1=O (stereo in doubt; form 2)
MIC [1]: 0.5 µg/mL (≈ 1.01 µM)
MIC [2]: 0.5 µg/mL (≈ 1.01 µM)
MIC [4]: 2 µg/mL (≈ 4.05 µM)
MIC [5]: 1 µg/mL (≈ 2.03 µM)
MIC [6]: 8 µg/mL (≈ 16.2 µM)
MIC [24]: 1 µg/mL (≈ 2.03 µM)
MIC [8]: 4 µg/mL (≈ 8.11 µM)
MIC [9]: 0.5 µg/mL (≈ 1.01 µM)
MIC [10]: 32 µg/mL (≈ 64.8 µM)
MIC [11]: > 32 µg/mL
MIC [12]: 0.5 µg/mL (≈ 1.01 µM)
MIC [13]: 2 µg/mL (≈ 4.05 µM)
MIC [16]: 2 µg/mL (≈ 4.05 µM)
MIC [17]: 8 µg/mL (≈ 16.2 µM)
MIC [25]: 1 µg/mL (≈ 2.03 µM)
MIC [26]: 2 µg/mL (≈ 4.05 µM)
MIC [27]: 1 µg/mL (≈ 2.03 µM)
MIC [20]: 8 µg/mL (≈ 16.2 µM)
MIC [22]: 0.5 µg/mL (≈ 1.01 µM)
MIC [23]: 2 µg/mL (≈ 4.05 µM)
